Data on eight compounds can be found in ChEMBL document CHEMBL4138308, “Simultaneous Targeting of RGD-Integrins and Dual Murine Double Minute Proteins in Glioblastoma Multiforme” (J Med Chem, 2018).

One assay has as its target Integrin alpha-V/beta-3 (Homo sapiens, UniProt P05106+P06756). Put plainly: Inhibition of vitronectin binding to human alphaVbeta3 integrin after 1 hr by ELISA. It counts as protein-complex assay. The procedure, abridged:
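Plates coated overnight at 4 °C with vitronectin 1.0 μg/mL in carbonate buffer pH 9.6, blocked 1 h with TSB (Ca2+, Mg2+, Mn2+, 1% BSA). Soluble human αvβ3 (final 1.0 μg/mL) with inhibitor (final 0.128–400 nM) 1 h at room temperature; detection by anti-CD51/61 then peroxidase secondary, absorbance 405 nm. Duplicates; IC50 from curve inflection point; internal standard per plate.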
For orientation: An ELISA detects its analyte on a solid surface through an enzyme-linked reagent.

In assay [1] the target is T1, E3 ubiquitin-protein ligase Mdm2 (Homo sapiens, UniProt Q00987). The experiment in a line: Displacement of p53 from MDM2 in human U87MG cells incubated for 10 mins by sandwich ELISA method. The assay is classed as cell-based.
Target sequence in this assay (Q00987 whole entry): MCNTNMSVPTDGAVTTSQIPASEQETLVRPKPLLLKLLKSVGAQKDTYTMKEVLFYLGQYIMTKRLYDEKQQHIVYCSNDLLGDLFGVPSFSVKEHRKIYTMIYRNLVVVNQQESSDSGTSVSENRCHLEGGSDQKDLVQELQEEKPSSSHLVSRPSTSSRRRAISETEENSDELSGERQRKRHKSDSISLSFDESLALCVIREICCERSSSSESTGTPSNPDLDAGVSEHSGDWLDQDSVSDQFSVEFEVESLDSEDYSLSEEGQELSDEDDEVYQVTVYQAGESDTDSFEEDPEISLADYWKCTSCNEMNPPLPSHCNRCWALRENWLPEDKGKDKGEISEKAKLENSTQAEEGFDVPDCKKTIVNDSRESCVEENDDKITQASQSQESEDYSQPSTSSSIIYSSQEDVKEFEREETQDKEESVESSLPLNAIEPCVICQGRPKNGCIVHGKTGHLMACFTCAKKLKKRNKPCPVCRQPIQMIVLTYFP
The target of a further assay is Integrin alpha-5/beta-1 (Homo sapiens, UniProt P05556+P08648). Put plainly: Inhibition of fibronectin binding to soluble alpha5beta1 integrin (unknown origin) after 1 hr by ELISA. The assay is classed as protein-complex assay.
Sequence of Integrin alpha-5/beta-1 (P05556 21-798 limits assumed): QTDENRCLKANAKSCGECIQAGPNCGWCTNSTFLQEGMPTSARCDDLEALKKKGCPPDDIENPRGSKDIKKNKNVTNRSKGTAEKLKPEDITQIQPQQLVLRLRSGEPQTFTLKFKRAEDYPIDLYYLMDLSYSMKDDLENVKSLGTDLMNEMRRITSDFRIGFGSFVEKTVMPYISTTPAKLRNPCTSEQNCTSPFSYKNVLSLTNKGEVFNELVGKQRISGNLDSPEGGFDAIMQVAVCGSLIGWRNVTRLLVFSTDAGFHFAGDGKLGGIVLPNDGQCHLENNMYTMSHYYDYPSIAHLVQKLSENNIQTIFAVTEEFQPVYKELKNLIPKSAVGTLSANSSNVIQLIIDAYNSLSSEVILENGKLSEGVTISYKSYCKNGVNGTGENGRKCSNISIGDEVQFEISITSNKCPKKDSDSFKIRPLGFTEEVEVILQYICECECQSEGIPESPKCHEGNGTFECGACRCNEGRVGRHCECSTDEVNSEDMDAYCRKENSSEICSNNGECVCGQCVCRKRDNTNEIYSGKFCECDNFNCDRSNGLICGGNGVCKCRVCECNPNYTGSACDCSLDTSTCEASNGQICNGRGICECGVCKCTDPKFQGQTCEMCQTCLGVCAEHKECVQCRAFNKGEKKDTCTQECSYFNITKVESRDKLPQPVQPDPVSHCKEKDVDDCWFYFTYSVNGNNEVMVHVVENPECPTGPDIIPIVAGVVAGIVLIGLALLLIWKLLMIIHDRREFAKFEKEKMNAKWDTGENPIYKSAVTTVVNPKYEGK
Sequence of Integrin alpha-5/beta-1 (P08648 42-894 limits assumed): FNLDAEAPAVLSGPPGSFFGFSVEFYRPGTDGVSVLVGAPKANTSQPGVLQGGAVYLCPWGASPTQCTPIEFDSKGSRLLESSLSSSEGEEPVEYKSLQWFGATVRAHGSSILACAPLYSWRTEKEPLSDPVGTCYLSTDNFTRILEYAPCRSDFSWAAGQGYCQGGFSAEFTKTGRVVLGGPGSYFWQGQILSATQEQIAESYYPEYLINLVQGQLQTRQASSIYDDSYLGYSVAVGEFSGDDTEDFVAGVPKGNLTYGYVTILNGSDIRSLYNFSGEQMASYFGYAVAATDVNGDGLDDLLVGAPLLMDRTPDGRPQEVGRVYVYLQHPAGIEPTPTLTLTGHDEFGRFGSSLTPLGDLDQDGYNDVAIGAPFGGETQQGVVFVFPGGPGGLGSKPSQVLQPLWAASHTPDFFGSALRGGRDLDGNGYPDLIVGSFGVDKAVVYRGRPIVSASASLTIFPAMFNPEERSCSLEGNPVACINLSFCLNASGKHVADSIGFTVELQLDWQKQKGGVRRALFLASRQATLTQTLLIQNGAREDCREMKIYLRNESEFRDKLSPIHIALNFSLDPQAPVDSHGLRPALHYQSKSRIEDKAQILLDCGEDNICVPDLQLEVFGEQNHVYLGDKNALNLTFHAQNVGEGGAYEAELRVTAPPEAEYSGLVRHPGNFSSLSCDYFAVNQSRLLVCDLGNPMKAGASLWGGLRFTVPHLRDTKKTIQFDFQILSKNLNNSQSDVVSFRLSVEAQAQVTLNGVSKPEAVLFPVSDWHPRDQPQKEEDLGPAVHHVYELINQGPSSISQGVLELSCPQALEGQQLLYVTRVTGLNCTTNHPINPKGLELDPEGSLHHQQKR
Sequence of Integrin alpha-5/beta-1 (P08648 895-1049 limits assumed): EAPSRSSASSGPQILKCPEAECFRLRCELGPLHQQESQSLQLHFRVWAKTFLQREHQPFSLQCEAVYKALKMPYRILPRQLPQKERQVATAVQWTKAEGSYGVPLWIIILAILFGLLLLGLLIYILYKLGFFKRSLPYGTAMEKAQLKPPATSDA
The target of the next assay is T2, Protein Mdm4 (Homo sapiens, UniProt O15151).
T2 sequence (O15151 whole entry): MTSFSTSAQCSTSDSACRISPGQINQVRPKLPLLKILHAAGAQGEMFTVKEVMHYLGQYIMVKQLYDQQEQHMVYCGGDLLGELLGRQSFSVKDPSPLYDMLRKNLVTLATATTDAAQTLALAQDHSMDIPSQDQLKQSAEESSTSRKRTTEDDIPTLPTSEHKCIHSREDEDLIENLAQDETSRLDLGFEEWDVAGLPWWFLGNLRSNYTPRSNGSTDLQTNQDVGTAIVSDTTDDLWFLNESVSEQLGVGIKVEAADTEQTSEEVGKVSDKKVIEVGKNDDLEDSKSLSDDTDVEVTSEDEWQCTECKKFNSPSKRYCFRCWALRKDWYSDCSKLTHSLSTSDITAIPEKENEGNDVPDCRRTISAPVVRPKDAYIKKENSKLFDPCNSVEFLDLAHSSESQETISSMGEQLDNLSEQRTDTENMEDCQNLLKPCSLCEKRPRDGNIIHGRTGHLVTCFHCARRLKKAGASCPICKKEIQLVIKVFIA
Put plainly: Displacement of p53 from MDM4 in human SHSY-5Y cells incubated for 10 mins by sandwich ELISA method. The assay is classed as cell-based.

In assay [2] the test system is U-87 MG. The experiment in a line: Antiproliferative activity against human U87MG cells at 100 nM after 72 hrs in presence of alphaVbeta3 inhibitor cilengitide and MDM2 inhibitor nutlin-3 by MTS assay. The settings on record: U-87MG ATCC. It counts as functional, cell-based. Put shortly:
(§1)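 Cells seeded ~5000 cells/cm2, after 24 h medium replaced with compound in DMSO (DMSO 1% v/v in controls), alone or in combination at 100 nM each, or concentration series (U87MG 1–100 nM). 72 h exposure; proliferation read by MTS, expressed as % of DMSO control (mean ± SEM, N = 3); IC50 from sigmoid dose–response fit.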
Background: Tetrazolium dyes change colour on reduction, which living cells bring about.

In assay [3] the target is T3, Protein Mdm4 (Homo sapiens) (UniProt O15151).
T3 sequence (whole entry): T2 sequence (O15151 whole entry)
The experiment in a line: Inhibition of MDM4 in human U87MG cells assessed as increase in p53 accumulation at 100 nM after 24 hrs in presence of MDM2 inhibitor nutlin-3 and alphaVbeta3 inhibitor cilengitide by Western blot method. It counts as cell-based. The procedure, abridged:
(§2)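 U87MG cells treated 24 h with agents at 100 nM, alone or combined; 40 μg lysate protein resolved by SDS-PAGE, immunoblotted for p53 with GAPDH loading control; bands quantified by densitometry as % of DMSO control (mean ± SEM, N = 3).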

The test system of assay [4] is U-87 MG. The experiment in a line: Antiproliferative activity against human U87MG cells at 100 nM after 72 hrs by MTS assay. It counts as functional, cell-based. Conditions: U-87MG ATCC. Put shortly:
as §1

For assay [5], the target named is T3, Protein Mdm4 (Homo sapiens). Put plainly: Inhibition of MDM4 in human U87MG cells assessed as increase in MDM2 mRNA expression at 100 nM after 8 hrs in presence of MDM2 inhibitor nutlin-3 and alphaVbeta3 inhibitor cilengitide by RT-PCR method. The assay is classed as cell-based. Put shortly: (§3)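 U87MG cells exposed to agents at 100 nM, alone or combined, for 8 or 24 h; total RNA extracted, cDNA made from 500 ng RNA, MDM2, PUMA and p21 transcripts quantified by real-time PCR. Data as % of DMSO control, mean ± SEM, N = 3.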

For assay [6] the target is unchanged. The experiment in a line: Inhibition of MDM4 in human U87MG cells assessed as increase in PUMA mRNA expression at 100 nM after 24 hrs by RT-PCR method. The assay is classed as cell-based. Put shortly: as §3
Assay [7] shares this target. Put plainly: Inhibition of MDM4 in human U87MG cells assessed as increase in PUMA mRNA expression at 100 nM after 24 hrs in presence of alphaVbeta3 inhibitor cilengitide by RT-PCR method. It counts as cell-based. The procedure, abridged:
as §3

Assay [8] deals with U-87 MG. Put plainly: Anti-invasive activity in human U87MG cells at 10 uM after 24 hrs in presence of MDM2 inhibitor nutlin-3 and alphaVbeta3 inhibitor cilengitide by transwell assay. It counts as functional, cell-based. Conditions: U-87MG ATCC. The procedure, abridged: (§4)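 U87MG cells suspended in serum-free medium (60,000 cells), treated at 10 μM (each agent at 10 μM when combined), placed in upper chamber of Matrigel-coated (0.32 mg/mL) transwell; lower chamber RPMI with 10% FBS. Invasion 24 h at 37 °C; cells on lower membrane surface fixed with p-formaldehyde, crystal violet stained, counted in five random fields per filter. Mean ± SEM vs DMSO control.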

In assay [9] the target is T3, Protein Mdm4 (Homo sapiens). Put plainly: Inhibition of MDM4 in human U87MG cells assessed as increase in p21 mRNA expression at 100 nM after 24 hrs by RT-PCR method. The assay is classed as cell-based. The procedure, abridged: as §3
Another assay concerns the target MDM4 (Homo sapiens) (UniProt O15151). The experiment in a line: Inhibition of MDM4 in human U87MG cells assessed as increase in PUMA mRNA expression at 100 nM after 24 hrs in presence of MDM2 inhibitor nutlin-3 and alphaVbeta3 inhibitor cilengitide by RT-PCR method.
The target of assay [10] is T3, Protein Mdm4 (Homo sapiens). The experiment in a line: Inhibition of MDM4 in human U87MG cells assessed as increase in p53 accumulation at 100 nM after 24 hrs in presence of MDM2 inhibitor nutlin-3 by Western blot method. It counts as cell-based. Put shortly: as §2
Assay [11] shares this target. Put plainly: Inhibition of MDM4 in human U87MG cells assessed as increase in PUMA mRNA expression at 100 nM after 24 hrs in presence of MDM2 inhibitor nutlin-3 by RT-PCR method. The assay is classed as cell-based. The procedure, abridged: as §3
For assay [12] the target is unchanged. Put plainly: Inhibition of MDM4 in human U87MG cells assessed as increase in MDM2 mRNA expression at 100 nM after 8 hrs in presence of MDM2 inhibitor nutlin-3 by RT-PCR method. It counts as cell-based. Put shortly: as §3
The test system of assay [13] is U-87 MG. The experiment in a line: Anti-invasive activity in human U87MG cells at 10 uM after 24 hrs by transwell assay. The assay is classed as functional. The settings on record: U-87MG ATCC. Put shortly: as §4
The subject of assay [14] is U-87 MG. The experiment in a line: Antiproliferative activity against human U87MG cells at 100 nM after 72 hrs in presence of MDM2 inhibitor nutlin-3 and MDM4 inhibitor SJ-1722550 by MTS assay. The assay is classed as functional, cell-based. The settings on record: U-87MG ATCC. Put shortly:
as §1

Assay [15] has as its system U-87 MG. The experiment in a line: Antiproliferative activity against human U87MG cells at 100 nM after 72 hrs in presence of MDM2 inhibitor nutlin-3 by MTS assay. It counts as functional, cell-based. The settings on record: U-87MG ATCC. The procedure, abridged:
as §1

For assay [16], the target named is T3, Protein Mdm4 (Homo sapiens). The experiment in a line: Displacement of p53 from MDM4 in human SHSY-5Y cells at 100 uM incubated for 10 mins by sandwich ELISA method relative to control. It counts as cell-based. The procedure, abridged: (§5)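 Native complexes in cell lysates (U87MG for p53/MDM2; SHSY-5Y for p53/MDM4). Compound incubated with lysate 10 min at room temperature, then 90 min in wells precoated with anti-MDM2 or anti-MDM4; blocked with 1% BSA, anti-p53 (1:250) 90 min, HRP secondary 60 min, TMB read at 450 nm. Blanks lacked anti-p53. Mean of three determinations.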

In assay [17] the target is T1, E3 ubiquitin-protein ligase Mdm2. The experiment in a line: Displacement of p53 from MDM2 in human U87MG cells at 100 uM incubated for 10 mins by sandwich ELISA method relative to control. It counts as cell-based. The procedure, abridged:
as §5
Target sequence in this assay (Q00987 whole entry, looked up): as the sequence (Q00987 whole entry) above

Assay [18] deals with U-87 MG. The experiment in a line: Anti-invasive activity in human U87MG cells at 10 uM after 24 hrs in presence of MDM2 inhibitor nutlin-3 and MDM4 inhibitor SJ-1722550 by transwell assay. The assay is classed as functional, cell-based. The settings on record: U-87MG ATCC. The procedure, abridged:
as §4

Calls of active or inactive are those of the source. The calls are words filed in the database; no cut-off is given here. Where only a bound is given, the exact number is not on record here.

Sequence of Integrin alpha-V/beta-3 (P05106 27-788 limits assumed): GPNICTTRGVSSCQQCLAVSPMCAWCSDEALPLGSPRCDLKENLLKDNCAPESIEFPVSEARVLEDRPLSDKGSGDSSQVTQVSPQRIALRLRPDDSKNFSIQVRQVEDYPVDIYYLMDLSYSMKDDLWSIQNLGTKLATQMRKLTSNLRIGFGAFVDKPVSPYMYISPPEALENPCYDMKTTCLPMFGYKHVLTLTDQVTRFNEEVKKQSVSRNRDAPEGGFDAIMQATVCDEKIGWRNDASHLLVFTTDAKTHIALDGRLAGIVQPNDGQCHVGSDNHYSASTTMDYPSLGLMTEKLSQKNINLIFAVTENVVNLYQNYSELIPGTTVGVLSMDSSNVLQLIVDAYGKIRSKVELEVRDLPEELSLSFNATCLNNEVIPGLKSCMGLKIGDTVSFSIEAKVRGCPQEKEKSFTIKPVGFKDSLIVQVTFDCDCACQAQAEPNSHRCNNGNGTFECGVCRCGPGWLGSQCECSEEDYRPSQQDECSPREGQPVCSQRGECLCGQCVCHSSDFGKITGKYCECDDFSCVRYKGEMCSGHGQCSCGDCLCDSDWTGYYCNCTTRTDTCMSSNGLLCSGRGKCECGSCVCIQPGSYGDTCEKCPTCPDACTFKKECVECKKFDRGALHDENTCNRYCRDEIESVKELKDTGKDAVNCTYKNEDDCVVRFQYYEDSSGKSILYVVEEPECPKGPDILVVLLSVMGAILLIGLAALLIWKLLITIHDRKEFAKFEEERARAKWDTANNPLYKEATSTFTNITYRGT
Sequence of Integrin alpha-V/beta-3 (P06756 31-889 limits assumed): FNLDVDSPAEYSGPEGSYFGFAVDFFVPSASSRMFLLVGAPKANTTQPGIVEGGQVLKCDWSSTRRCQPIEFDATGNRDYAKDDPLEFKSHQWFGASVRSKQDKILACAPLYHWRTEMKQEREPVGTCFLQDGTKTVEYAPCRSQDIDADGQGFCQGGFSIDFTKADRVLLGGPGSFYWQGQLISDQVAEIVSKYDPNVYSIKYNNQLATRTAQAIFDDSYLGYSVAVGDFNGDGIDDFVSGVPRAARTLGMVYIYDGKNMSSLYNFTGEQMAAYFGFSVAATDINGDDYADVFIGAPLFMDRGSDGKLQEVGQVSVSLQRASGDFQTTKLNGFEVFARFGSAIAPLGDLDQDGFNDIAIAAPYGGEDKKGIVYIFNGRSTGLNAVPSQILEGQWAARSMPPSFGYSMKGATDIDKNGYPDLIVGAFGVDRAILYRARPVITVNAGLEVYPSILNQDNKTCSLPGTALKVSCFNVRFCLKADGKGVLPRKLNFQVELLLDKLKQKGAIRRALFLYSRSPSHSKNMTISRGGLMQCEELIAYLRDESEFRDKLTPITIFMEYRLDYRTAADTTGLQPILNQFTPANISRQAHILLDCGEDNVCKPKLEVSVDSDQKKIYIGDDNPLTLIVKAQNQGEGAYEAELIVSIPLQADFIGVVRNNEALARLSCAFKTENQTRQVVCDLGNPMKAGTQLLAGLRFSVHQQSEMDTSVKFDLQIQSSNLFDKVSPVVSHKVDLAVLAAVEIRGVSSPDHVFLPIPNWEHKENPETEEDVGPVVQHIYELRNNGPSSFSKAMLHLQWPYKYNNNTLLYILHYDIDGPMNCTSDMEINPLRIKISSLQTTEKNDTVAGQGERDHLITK
Sequence of Integrin alpha-V/beta-3 (P06756 891-1048 limits assumed): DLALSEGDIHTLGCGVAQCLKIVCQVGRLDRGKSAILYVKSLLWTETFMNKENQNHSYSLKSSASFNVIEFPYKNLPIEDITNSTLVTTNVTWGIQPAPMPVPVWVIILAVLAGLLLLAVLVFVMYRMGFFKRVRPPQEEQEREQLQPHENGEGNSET

In the case of `N=C(N)Nc1cccc(C(=O)NCC(=O)N[C@@H](CC(=O)O)C(=O)NCC(c2ccccc2)c2ccccc2)c1`, the IC50 (in general, the concentration that inhibits the measured activity by half) at Integrin alpha-V/beta-3 is 0.00091 µM; in assay [1], greater than 1 µM; on Integrin alpha-5/beta-1, 0.022 µM.
In the case of `N=C(N)Nc1cccc(C(=O)NCC(=O)N[C@@H](CC(=O)O)C(=O)NCCc2ccccc2)c1`, the IC50 on Integrin alpha-V/beta-3 stood at 0.0028 µM; on Integrin alpha-5/beta-1, 0.028 µM.
As for `N=C(N)Nc1cccc(C(=O)NCC(=O)N[C@@H](CC(=O)O)C(=O)Nc2ccccc2)c1`, the IC50 is 0.00021 µM on Integrin alpha-V/beta-3, greater than 1 µM in [1], greater than 1 µM at Protein Mdm4 and 0.013 µM at Integrin alpha-5/beta-1.
Turning to `CCOc1cc(/C=C2\C(=O)N(c3ccccc3)N=C2C)cc(Cl)c1OCC(=O)OC`, the result in the assay with U-87 MG [2] and in the assay on U-87 MG [8] was Active. The inhibition result (in assay [3]; in assay [5]; in assay [6]; in [7]; in assay [9]; at MDM4 (Homo sapiens)) was “Active” in each case. The inhibition entry in [10], in assay [11] and in assay [12] was “Active” each time. Besides, in the assay with U-87 MG [4], the result was inactive.
Turning to `CC(C)[C@H]1C(=O)N[C@@H](CCCNC(=N)N)C(=O)NCC(=O)N[C@@H](CC(=O)O)C(=O)N[C@H](Cc2ccccc2)C(=O)N1C`, the outcome with U-87 MG [13], with U-87 MG [14], with U-87 MG [15] and in the assay with U-87 MG [18] was Active. The result in the assay on U-87 MG [4] was inactive. For the same compound, the inhibition (usually the change of the read-out against control, counted positive when it falls) in [16] was found to be 2.6%; in assay [17], 14.1%.
Turning to `COc1ccc(CNC(=O)[C@H](CC(=O)O)NC(=O)CNC(=O)c2cccc(NC(=N)N)c2)cc1`, the IC50 on Integrin alpha-V/beta-3 is 0.0012 µM; on Protein Mdm4, greater than 1 µM; at Integrin alpha-5/beta-1, 0.04 µM.
As to `C[C@H](NC(=O)[C@H](CC(=O)O)NC(=O)CNC(=O)c1cccc(NC(=N)N)c1)c1ccccc1`, the IC50 at Integrin alpha-V/beta-3 is 0.00091 µM; at Integrin alpha-5/beta-1, 0.02 µM.
For `N=C(N)Nc1cccc(C(=O)NCC(=O)N[C@@H](CC(=O)O)C(=O)Nc2cccc3ccccc23)c1`, in that order: 0.0045 µM and 0.022 µM.
